Experimental data of several laboratories.
Lines come from different studies, so protocols differ.
Action: inhibitor
ACHE: Acetylcholinesterase (ACHE, Homo sapiens, UniProt P22303)
DPP4: Dipeptidyl peptidase 4 (DPP4, Homo sapiens, UniProt P27487)
CDK9 with cyclin T1: Cyclin-dependent kinase 9, with cyclin T1 (CDK9, Homo sapiens, UniProt P50750)
APOBEC3G: DNA dC->dU-editing enzyme APOBEC-3G (APOBEC3G, Homo sapiens, UniProt Q9HC16)

| Structure (SMILES) | target | assay | test system | setting | IC50 [µM] |
| --- | --- | --- | --- | --- | --- |
| C=CCn1c2cc(OC(=O)CCCCN3CCN(Cc4ccccc4F)CC3)ccc2c2ccnc(C)c21 | ACHE | enzyme activity, Ellman | – | – | 0.15 |
| CC[C@H](C)[C@H](N)C(=O)N1CCC[C@H]1C(=O)N[C@H](C(=O)N1CCC[C@H]1C(=O)N[C@H](C(=O)O)[C@@H](C)CC)C(C)C | DPP4 | enzyme activity, absorbance | – | pH 8 | 57 |
| CC(C)C[C@@H]1C(=O)N[C@H]([C@@H](C)O)C(=O)N[C@H](C)[C@@H](C)C(=O)O[C@@H](Cc2ccccc2)C(=O)N(C)[C@@H](C(C)C)C(=O)N2CCC[C@H]2C(=O)N(C)[C@H](Cc2ccccc2)C2=N[C@@H](CS2)C(=O)N[C@H](C)C2=N[C@@H](CS2)C(=O)N1C | DPP4 | enzyme activity | – | – | 164 |
| CC[C@H](C)[C@H](NC(=O)[C@@H]1CCCN1C(=O)[C@@H](NC(=O)[C@@H]1CCCN1C(=O)[C@@H](N)C(C)C)C(C)C)C(=O)O | DPP4 | enzyme activity, absorbance | – | pH 8 | 103 |
| COc1c(-c2ccc3c(c2)OCO3)oc2c(ccc3occc32)c1=O | CDK9 with cyclin T1 | enzyme activity, ADP detection | – | – | 38.4 |
| CC(C)[C@H](N)C(=O)N1CCC[C@H]1C(=O)N[C@H](C(=O)N1CCC[C@H]1C(=O)N[C@H](C(=O)O)C(C)C)C(C)C | DPP4 | enzyme activity, absorbance | – | pH 8 | 59.1 |
| CSCC[C@H](NC(=O)[C@H](Cc1c[nH]cn1)NC(=O)[C@H](Cc1c[nH]cn1)NC(=O)[C@@H](N)CCCCN)C(=O)N[C@@H](Cc1ccc(O)cc1)C(=O)N[C@H](C(=O)N[C@@H](CO)C(=O)NCC(=O)N[C@@H](CCCCN)C(=O)N[C@@H](C)C(=O)N[C@@H](CCCNC(=N)N)C(=O)NCC(=O)N[C@@H](Cc1c[nH]c2ccccc12)C(=O)N[C@@H](Cc1ccccc1)C(=O)O)C(C)C | APOBEC3G | enzyme activity | – | pH 7.4 | 80 |
| C[C@H]1CN(c2n[nH]c3nc(N[C@H]4CC[C@H](NS(=O)(=O)CCC(F)(F)F)CC4)ncc23)CCO1 | Cyclin-dependent kinase 9 (CDK9, Homo sapiens, UniProt P50750) | cell-free assay, chemoproteomics | – | lysate | > 20 |
| Cc1cc(C)nc(Nc2ncc(C(=O)NCCc3c(C)[nH]c4ccccc34)cn2)c1 | Cytochrome P450 2C8 (CYP2C8, Homo sapiens, UniProt P10632) | enzyme activity | human, liver microsomes | – | 4 |
| CC[C@H]1NC(=O)[C@@H]2CSC(=N2)[C@@H](Cc2ccccc2)N(C)C(=O)[C@@H]2CCCN2C(=O)[C@H](C(C)C)N(C)C(=O)[C@H](Cc2ccccc2)OC(=O)[C@H](C)[C@@H](C)NC(=O)[C@@H]([C@@H](C)O)NC(=O)[C@@H](CC(C)C)N(C)C(=O)[C@@H]2CSC1=N2 | DPP4 | enzyme activity | – | – | 347 |
| CC(C)[C@H](N)C(=O)N1CCC[C@H]1C(=O)N[C@H](C(=O)N1CCC[C@H]1C(=O)N[C@@H](CCC(N)=O)C(=O)O)C(C)C | DPP4 | enzyme activity, absorbance | – | pH 8 | 112 |
| CC[C@H](C)[C@H](N)C(=O)N[C@@H](Cc1c[nH]cn1)C(=O)N[C@@H](CC(C)C)C(=O)N[C@@H](Cc1ccc(O)cc1)C(=O)N[C@@H](Cc1ccc(O)cc1)C(=O)N[C@@H](Cc1ccccc1)C(=O)N[C@@H](CC(=O)O)C(=O)O | APOBEC3G | enzyme activity | – | pH 7.4 | 110 |
| C=CCn1c2cc(OC(=O)CCCCN3CCN(Cc4cccc(C)c4)CC3)ccc2c2ccnc(C)c21 | ACHE | enzyme activity, Ellman | – | – | 0.0358 |
| COc1c(-c2ccccc2)oc2c(ccc3occc32)c1=O | CDK9 with cyclin T1 | enzyme activity, ADP detection | – | – | > 100 |
